# Data published in ChEMBL document CHEMBL4765334, “Chemical profiling of HIV-1 capsid-targeting antiviral PF74” (Eur J Med Chem, 2020).
# Columns and labels:
# [1] = Stability of the compound in human plasma assessed as half life incubated for 3 hrs by LC-MS/MS analysis; format: ADME, cell-free
# [2] = test system: Human immunodeficiency virus 1; assay: Binding affinity to covalently-crosslinked hexameric HIV1 capsid protein A14C/E45C/W184A/M185A mutant expressed in Escherichia coli BL21(DE3)RIL assessed as change in melting temperature at 20 uM incubated for 30 mins by thermal shift dye based fluorescence analysis
# Method in brief: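 Thermal shift: 15 μM CA121 in 50 mM sodium phosphate pH 8.0 with Sypro Orange and compound at 20 μM final or DMSO control. Heated 25 to 95 °C at 0.2 °C/10 s; fluorescence Ex 475–500, Em 520–590 nm. ΔTm = Tm(compound) − T0(DMSO) for CA hexamer melting.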
# [3] = Stability of the compound in mouse plasma assessed as half life incubated for 3 hrs by LC-MS/MS analysis; format: ADME, cell-free
# [4] = test system: TZM; assay: Cytotoxicity against human TZM-GFP cells incubated for 72 hrs by XTT assay; format: cell-based; settings: tzm, 72 h
# Method in brief: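 TZM-GFP cells seeded at 1 × 10^4 per well and exposed continuously to increasing compound concentrations for 72 h. Viable cell number read by XTT proliferation kit. CC50 fitted as log(inhibitor) vs normalized response, variable slope, per independent assay and averaged. Run in duplicate, at least two independent experiments, reported as mean ± standard deviation.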
# [5] = test system: Human immunodeficiency virus 1; assay: Antiviral activity against HIV1 NL4-3 infected in human TZM-GFP cells assessed as number of GFP positive cells incubated for 48 hrs by imaging reader; format: functional, organism-based; settings: Human immunodeficiency virus 1, NL4-3, TZM
# Method in brief: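 TZM-GFP cells seeded 1 × 10^4/well and given increasing compound concentrations 24 h later; infected with HIV-1 NL4-3 (MOI = 1) after a further 24 h. Read-out after 48 h: GFP-positive cell counts (LTR-driven) versus DMSO controls. EC50 fitted as log(inhibitor) vs normalized response, variable slope, per experiment and averaged; mean ± SD, duplicates, at least two independent experiments.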
# [6] = Metabolic stability at phase 1 in human liver microsomes assessed as half life at 1 uM by LC-MS/MS analysis; format: ADME, Microsome
# [7] = Metabolic stability at phase 1 in mouse liver microsomes assessed as half life at 1 uM by LC-MS/MS analysis; format: ADME, Microsome; settings: for half-life at 1 µM: liver microsomes; for t1/2: microsomes, 1 µM
SMILES,t1/2 [1] [min],ΔTm [2] [°C],t1/2 [3] [min],CC50 [4] [nM],EC50 [5] [nM],t1/2 [6] [min],half-life at 1 µM [7] [min],t1/2 [7] [min]
Cc1c(CC(=O)N[C@@H](Cc2ccccc2)C(=O)N(C)c2ccc(F)cc2)c2ccccc2n1C(C)C,> 360,7.5,> 360,20000,320,0.6,0.5,
Cc1ccc(N(C)C(=O)[C@H](Cc2ccccc2)NC(=O)Cc2c[nH]c3ccccc23)cc1,> 360,6.6,> 360,66000,280,1.5,,0.6
CCn1cc(CC(=O)N[C@@H](Cc2ccccc2)C(=O)N(C)c2ccc(F)cc2)c2ccccc21,> 360,7.1,> 360,18000,270,1.3,0.5,
COc1ccc(N(C)C(=O)[C@H](Cc2ccccc2)NC(=O)Cc2c(C)[nH]c3ccccc23)cc1,> 360,8.4,> 360,> 100000,630,1,,0.7
CC(C)n1cc(CC(=O)N[C@@H](Cc2ccccc2)C(=O)N(C)c2ccccc2)c2ccccc21,> 360,6,> 360,21000,330,0.9,0.5,
CC(C)n1cc(CC(=O)N[C@@H](Cc2ccccc2)C(=O)N(C)c2ccc(F)cc2)c2ccccc21,> 360,6.5,> 360,18000,370,0.9,0.5,
Cc1[nH]c2ccccc2c1CC(=O)N[C@@H](Cc1ccccc1)C(=O)N(C)c1ccc(F)cc1,> 360,7,> 360,> 50000,670,1,0.5,
Cc1c(CC(=O)N[C@@H](Cc2ccccc2)C(=O)N(C)c2ccccc2)c2ccccc2n1C(C)C,> 360,7.8,> 360,16000,280,0.6,0.5,
CN(C(=O)[C@H](Cc1ccccc1)NC(=O)Cc1c[nH]c2ccccc12)c1cc(F)cc(F)c1,> 360,2.3,> 360,< 50000,2500,0.9,,0.6
COc1ccc(N(C)C(=O)[C@H](Cc2ccccc2)NC(=O)Cc2c[nH]c3ccccc23)cc1,> 360,6.2,> 360,> 100000,230,1.6,,0.6
CCN(C(=O)[C@H](Cc1ccccc1)NC(=O)Cc1c(C)[nH]c2ccccc12)c1ccccc1,> 360,8.5,> 360,82000,250,0.9,0.5,
CCn1cc(CC(=O)N[C@@H](Cc2ccccc2)C(=O)N(C)c2ccccc2)c2ccccc21,> 360,6.7,> 360,23000,310,0.9,0.5,
CCn1c(C)c(CC(=O)N[C@@H](Cc2ccccc2)C(=O)N(C)c2ccc(F)cc2)c2ccccc21,> 360,10.7,> 360,19000,220,1,0.5,
CCn1c(C)c(CC(=O)N[C@@H](Cc2ccccc2)C(=O)N(C)c2ccccc2)c2ccccc21,> 360,10.8,> 360,21000,280,1,0.5,
